Measurements: article PMC5379986 (The Journal of Experimental Medicine, 2017)

Columns and labels:
primary microglia = test: qPCR analysis of mRNA from primary microglia of LA-1-treated mice; assay type: in vivo, mouse; conditions: microglia from LA-1-treated mice, qPCR normalized to GAPDH, n = 5
Outline: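 Mice received test compound i.p. daily for 10 d (500 µl of 50 µM; DMSO/PBS vehicle). Microglia were isolated from perfused, dissociated brains with CD45 microbeads and frozen immediately for RNA. cDNA diluted 1:20 was amplified with SYBR Green. Expression was calculated by ΔΔCt relative to GAPDH.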

ISF Aβ = assay type: in vivo, mouse; conditions: 4-h LA-1 infusion and 12-h washout; n = 2 mice; Fig. 5 D, E
Outline: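 A 38-kD cutoff microdialysis probe was placed in the left hippocampus (bregma −3.1, midline −2.5, 3.2 mm below dura, 12°). It was perfused at 1 µl/min with 0.15% BSA artificial CSF, pH 7.35. After 8 h baseline, test compound was reverse-dialysed at 100 µM. Fractions were collected every 60–90 min, and Aβ40 was measured by sandwich ELISA (mHJ2 capture, mHJ5.1 detection). Male mice were used.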

[1] = Mass spectrometric analysis of LA-1 in brain and plasma; assay type: in vivo, mouse; conditions: concluded from brain levels after single i.p. dose, perfused brains
Outline: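 Male C57BL/6 mice received 500 µl of 50 µM test compound i.p., three mice per time point, sampled from 5 min to 8 h. EDTA plasma and PBS-perfused hemibrains were collected; brain was homogenised in water. Extracts diluted in methanol/acetonitrile were analysed by C18 LC-MS/MS (isocratic 85% acetonitrile, MRM m/z 420.103→375.800 and 420.103→230.000). Levels were interpolated from spiked-matrix standard curves by cubic regression.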

CR3^kd cells = test: Cell-based Aβ degradation assay with LA-1 treatment in CR3 knockdown cells; conditions: CR3 knockdown BV2 cells; Fig. 4 B
Outline: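 CR3kd BV2 cells carried a stable CD11b-targeting shRNA lentivirus; controls carried empty vector. Lines were selected with 5 µg/ml puromycin and sorted for CD11b <80% of control. Cells were seeded at 250,000/well and attached overnight. Test compound or vehicle in serum-free DMEM was added 30 min before 1 µg/ml Aβ1-42. Timed samples went into 2× protease inhibitor. Total Aβ was measured by electrochemiluminescent ELISA (21D12 capture, 3D6 detection, Aβ1-40 standards).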

[2] = system: APP-overexpressing Chinese hamster ovary cells; test: APP expression and processing after LA-1 treatment; assay type: cell-based; conditions: APP-overexpressing CHO cells, lysates and supernatants after 6 h; Fig. S2 A–F
Outline: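 Cells were APP-overexpressing CHO cells exposed to test compound in serum-free culture medium. Lysates and supernatants were harvested after 6 h.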

[3] = system: acutely isolated microglia and PBMCs; assay type: in vivo, mouse; conditions: after 10 d of LA-1 injections; n = 5 mice per group; Fig. S2 I, J
Outline: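 Mice received 500 µl of 50 µM test compound or DMSO vehicle in PBS i.p. daily for 10 d. Microglia were isolated from perfused, enzymatically dissociated brains with CD45 microbeads, and PBMCs by Ficoll. Cells were kept on ice, washed and Fc-blocked 15 min. They were then stained 30 min with labelled antibodies against CD162, CD62L, CD18, CD54, CD14, CD49d, CD11a and CD11b.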

## O=C(O)c1ccc(-c2ccc(/C=C3\SC(=S)N(Cc4ccccc4)C3=O)o2)cc1 [LA-1, Leukadherin 1]
Primary microglia; Fig. 4 E
  tPA mRNA in microglia: significant increase
Primary microglia; Fig. 4 F
  MMP2 or MMP9 mRNA levels in microglia: did not observe differences
ISF Aβ
  Reversibility of ISF Aβ reduction after exchanging drug for perfusion buffer: reversible
[1]
  BBB penetration: demonstrating BBB penetration
CR3^kd cells
  LA-1 effect on Aβ degradation in CR3^kd cells: absent
[2]
  APP expression and processing: did not change
[3]
  Vascular adhesion markers on acutely isolated microglia and PBMCs: no changes
